Experimental data as given in ChEMBL document CHEMBL5696442, “Discovery of type II inhibitors of TGFβ-activated kinase 1 (TAK1) and mitogen-activated protein kinase kinase kinase kinase 2 (MAP4K2)” (J Med Chem, 2015).
The source made the active and inactive calls. The rule behind the calls is not given here.

Assays:
[1] = test system: Epidermal growth factor receptor (Homo sapiens), P00533 [G719S]; experiment: Inhibition of EGFR G719S mutant (unknown origin) at 1 uM by Ambit Kinomescan binding assay relative to control
Sequence of Epidermal growth factor receptor (Homo sapiens), P00533 [G719S] (P00533 whole entry G719S, the tested form may be a part): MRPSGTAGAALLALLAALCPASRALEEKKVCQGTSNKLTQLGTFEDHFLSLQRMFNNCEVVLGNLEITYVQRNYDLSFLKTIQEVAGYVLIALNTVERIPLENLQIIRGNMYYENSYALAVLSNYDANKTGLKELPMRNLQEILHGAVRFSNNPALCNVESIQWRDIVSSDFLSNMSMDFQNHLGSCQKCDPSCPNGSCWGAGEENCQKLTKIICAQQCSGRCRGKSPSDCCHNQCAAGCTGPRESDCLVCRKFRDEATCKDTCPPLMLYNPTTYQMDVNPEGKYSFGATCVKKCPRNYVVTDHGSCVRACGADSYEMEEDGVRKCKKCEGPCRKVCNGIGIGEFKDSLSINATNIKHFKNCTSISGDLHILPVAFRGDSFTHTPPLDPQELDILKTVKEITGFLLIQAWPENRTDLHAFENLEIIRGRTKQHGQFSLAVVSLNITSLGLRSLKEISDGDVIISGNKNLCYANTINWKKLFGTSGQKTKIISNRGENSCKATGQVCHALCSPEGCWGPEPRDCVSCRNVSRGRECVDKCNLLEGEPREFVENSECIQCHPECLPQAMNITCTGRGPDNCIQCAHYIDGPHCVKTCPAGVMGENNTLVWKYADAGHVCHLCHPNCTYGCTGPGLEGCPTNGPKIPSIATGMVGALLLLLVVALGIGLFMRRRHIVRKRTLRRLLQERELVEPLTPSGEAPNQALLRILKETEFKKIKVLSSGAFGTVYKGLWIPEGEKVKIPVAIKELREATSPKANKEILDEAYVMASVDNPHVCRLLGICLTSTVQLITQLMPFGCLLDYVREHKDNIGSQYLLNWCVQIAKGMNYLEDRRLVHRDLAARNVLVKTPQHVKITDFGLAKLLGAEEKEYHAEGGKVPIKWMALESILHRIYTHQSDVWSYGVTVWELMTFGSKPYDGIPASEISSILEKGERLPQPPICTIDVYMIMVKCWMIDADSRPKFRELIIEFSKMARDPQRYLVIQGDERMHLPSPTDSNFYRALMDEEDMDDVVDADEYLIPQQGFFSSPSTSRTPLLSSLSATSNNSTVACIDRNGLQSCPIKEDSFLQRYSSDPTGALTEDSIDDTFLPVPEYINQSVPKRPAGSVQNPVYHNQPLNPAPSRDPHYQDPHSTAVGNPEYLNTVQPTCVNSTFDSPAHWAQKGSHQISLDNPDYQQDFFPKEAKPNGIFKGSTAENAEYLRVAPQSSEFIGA

[2] = target: Ribosomal protein S6 kinase alpha-1 (Homo sapiens) (UniProt Q15418); experiment: Inhibition of RSK1 domain1 Lys2 labeling site harbouring DLKPENILLDEEGHIKLTDFGLSK in human A-375 cells at 5 uM by KiNativ Profiling analysis relative to control; format: cell-based
Sequence of Ribosomal protein S6 kinase alpha-1 (Homo sapiens) (Q15418 whole entry, the tested form may be a part): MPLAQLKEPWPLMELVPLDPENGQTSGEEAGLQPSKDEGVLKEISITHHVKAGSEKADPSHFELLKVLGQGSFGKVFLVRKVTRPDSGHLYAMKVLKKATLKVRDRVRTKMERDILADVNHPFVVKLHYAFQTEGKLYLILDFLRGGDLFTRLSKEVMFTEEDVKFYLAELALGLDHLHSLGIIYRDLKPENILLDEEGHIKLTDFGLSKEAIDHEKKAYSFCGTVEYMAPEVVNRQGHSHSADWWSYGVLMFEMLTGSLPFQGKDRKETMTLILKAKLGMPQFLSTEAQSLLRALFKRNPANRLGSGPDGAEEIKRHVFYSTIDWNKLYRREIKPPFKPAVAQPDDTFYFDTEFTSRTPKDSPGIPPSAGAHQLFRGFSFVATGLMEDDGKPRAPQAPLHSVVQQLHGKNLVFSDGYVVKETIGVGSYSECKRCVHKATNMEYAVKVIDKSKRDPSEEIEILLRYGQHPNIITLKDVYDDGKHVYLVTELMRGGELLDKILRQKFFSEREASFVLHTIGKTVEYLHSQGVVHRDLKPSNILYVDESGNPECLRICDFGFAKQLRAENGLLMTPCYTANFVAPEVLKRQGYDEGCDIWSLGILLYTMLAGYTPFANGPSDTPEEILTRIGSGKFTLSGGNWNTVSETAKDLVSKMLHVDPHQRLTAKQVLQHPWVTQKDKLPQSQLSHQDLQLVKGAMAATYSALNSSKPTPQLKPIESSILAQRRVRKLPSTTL
In short: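 Live A375 melanoma cells treated with compound at 5 or 0.5 μM, then lysed. Lysate kinases were labeled with a lysine-reactive ATP or ADP-biotin probe. Inhibition was read as protection of labeling sites from the probe.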

[3] = target: Serine/threonine-protein kinase Chk2 (Homo sapiens) (UniProt O96017); experiment: Inhibition of CHEK2 (unknown origin) at 1 uM by Ambit Kinomescan binding assay relative to control
Sequence of Serine/threonine-protein kinase Chk2 (Homo sapiens) (O96017 whole entry): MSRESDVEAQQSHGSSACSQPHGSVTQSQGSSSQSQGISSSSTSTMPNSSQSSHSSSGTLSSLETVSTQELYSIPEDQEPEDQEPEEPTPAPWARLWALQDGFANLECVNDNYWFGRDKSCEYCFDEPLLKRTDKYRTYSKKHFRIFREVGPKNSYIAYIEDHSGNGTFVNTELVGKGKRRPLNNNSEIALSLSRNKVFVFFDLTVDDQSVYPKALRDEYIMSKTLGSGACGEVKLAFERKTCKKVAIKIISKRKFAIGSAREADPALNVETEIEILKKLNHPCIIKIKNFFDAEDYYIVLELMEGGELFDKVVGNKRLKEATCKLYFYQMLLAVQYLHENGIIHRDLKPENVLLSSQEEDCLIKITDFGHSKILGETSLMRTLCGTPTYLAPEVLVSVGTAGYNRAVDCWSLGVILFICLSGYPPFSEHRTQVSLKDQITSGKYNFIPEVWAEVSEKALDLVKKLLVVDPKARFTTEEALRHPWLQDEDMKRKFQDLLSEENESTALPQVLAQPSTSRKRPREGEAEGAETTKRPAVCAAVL

[4] = target: SRSF protein kinase 2 (Homo sapiens) (UniProt P78362); experiment: Inhibition of SRPK2 (unknown origin) at 1 uM by Ambit Kinomescan binding assay relative to control
Sequence of SRSF protein kinase 2 (Homo sapiens) (P78362 whole entry, looked up): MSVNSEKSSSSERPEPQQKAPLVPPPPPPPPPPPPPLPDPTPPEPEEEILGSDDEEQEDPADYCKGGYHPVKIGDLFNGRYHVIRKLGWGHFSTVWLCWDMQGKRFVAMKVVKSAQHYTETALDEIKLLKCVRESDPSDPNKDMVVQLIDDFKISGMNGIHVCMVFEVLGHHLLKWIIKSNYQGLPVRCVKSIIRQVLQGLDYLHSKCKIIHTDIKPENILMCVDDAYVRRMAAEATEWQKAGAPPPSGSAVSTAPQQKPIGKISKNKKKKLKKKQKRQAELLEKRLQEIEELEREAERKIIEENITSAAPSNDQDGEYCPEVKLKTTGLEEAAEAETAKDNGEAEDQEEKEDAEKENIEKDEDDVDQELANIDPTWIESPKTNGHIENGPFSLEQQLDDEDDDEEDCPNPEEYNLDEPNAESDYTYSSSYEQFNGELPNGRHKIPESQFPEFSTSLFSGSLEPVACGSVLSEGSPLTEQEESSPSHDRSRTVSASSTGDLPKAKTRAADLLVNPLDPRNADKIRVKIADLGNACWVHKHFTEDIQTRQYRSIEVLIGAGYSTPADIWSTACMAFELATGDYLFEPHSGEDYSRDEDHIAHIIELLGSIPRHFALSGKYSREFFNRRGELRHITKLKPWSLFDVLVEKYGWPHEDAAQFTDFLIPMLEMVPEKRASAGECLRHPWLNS

[5] = target: Mitogen-activated protein kinase kinase kinase 1 (Homo sapiens) (UniProt Q13233); experiment: Inhibition of MAP3K1 (unknown origin) at 1 uM by Ambit Kinomescan binding assay relative to control; values are per cent of control
[6] = target: MAP kinase-interacting serine/threonine-protein kinase 2 (Homo sapiens) (UniProt Q9HBH9); experiment: Inhibition of MKNK2 (unknown origin) at 10 uM by Ambit Kinomescan binding assay relative to control
Sequence of MAP kinase-interacting serine/threonine-protein kinase 2 (Homo sapiens) (Q9HBH9 whole entry, looked up): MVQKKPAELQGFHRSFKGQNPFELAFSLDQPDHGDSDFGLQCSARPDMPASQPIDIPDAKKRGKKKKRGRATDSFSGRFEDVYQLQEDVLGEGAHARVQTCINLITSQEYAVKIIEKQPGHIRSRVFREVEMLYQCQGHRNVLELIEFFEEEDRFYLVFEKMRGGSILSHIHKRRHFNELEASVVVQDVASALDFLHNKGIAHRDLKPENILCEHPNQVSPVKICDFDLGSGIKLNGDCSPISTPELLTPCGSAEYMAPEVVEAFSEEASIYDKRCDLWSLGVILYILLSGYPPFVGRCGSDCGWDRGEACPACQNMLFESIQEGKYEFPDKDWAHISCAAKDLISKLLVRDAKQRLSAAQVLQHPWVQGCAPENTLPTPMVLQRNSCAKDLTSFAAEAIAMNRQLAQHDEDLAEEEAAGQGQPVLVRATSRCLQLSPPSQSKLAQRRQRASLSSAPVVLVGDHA

[7] = Inhibition of NEK6/7 K2 labeling site harbouring VMHRDIKPANVFITATGVVK in human Huh-7 cells at 1 uM by KiNativ Profiling analysis relative to control; settings: condition cancer
[8] = target: T1, Mitogen-activated protein kinase kinase kinase 5 (Homo sapiens) (UniProt Q99683); experiment: Inhibition of MAP3K5 Lys1 labeling site harbouring IAIKEIPERDSR in human A-375 cells at 0.05 uM by KiNativ Profiling analysis relative to control; format: cell-based
T1 sequence (whole entry): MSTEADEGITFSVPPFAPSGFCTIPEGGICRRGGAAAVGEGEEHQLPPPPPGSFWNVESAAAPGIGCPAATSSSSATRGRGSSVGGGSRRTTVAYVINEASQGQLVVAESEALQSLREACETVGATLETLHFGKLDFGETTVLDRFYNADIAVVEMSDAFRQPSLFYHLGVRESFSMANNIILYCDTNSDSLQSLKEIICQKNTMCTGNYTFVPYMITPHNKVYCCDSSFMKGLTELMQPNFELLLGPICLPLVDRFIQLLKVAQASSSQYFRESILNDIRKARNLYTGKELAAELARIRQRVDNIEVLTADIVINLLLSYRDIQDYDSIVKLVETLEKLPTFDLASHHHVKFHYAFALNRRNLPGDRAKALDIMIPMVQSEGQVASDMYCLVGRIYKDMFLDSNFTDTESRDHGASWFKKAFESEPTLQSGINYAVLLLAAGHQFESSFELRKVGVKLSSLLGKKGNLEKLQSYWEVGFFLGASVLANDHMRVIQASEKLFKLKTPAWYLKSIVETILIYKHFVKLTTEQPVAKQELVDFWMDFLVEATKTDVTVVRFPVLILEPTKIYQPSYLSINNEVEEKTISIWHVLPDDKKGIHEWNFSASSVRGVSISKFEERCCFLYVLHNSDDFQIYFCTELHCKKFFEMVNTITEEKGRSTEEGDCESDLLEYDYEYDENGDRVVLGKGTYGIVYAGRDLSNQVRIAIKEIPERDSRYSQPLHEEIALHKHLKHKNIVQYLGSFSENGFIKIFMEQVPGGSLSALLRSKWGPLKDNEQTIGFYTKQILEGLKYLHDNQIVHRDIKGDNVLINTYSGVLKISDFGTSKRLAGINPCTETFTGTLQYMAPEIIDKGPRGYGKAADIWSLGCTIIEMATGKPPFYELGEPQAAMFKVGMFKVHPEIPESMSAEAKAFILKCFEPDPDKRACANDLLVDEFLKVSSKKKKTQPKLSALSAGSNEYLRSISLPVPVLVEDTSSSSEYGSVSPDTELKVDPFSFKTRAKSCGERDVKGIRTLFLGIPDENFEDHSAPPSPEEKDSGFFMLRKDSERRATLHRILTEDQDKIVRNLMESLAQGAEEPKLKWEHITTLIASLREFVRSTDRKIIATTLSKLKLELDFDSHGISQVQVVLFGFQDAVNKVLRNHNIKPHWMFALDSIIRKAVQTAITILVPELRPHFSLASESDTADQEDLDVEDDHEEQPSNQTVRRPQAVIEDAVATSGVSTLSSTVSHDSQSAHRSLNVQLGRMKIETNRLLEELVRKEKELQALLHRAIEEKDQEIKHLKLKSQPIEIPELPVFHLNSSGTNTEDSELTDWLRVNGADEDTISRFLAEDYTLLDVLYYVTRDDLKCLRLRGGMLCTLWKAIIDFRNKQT

[9] = target: T2, Phosphatidylinositol 5-phosphate 4-kinase type-2 alpha (Homo sapiens) (UniProt P48426); experiment: Inhibition of PIP5K2A LIP labeling site in human Huh-7 cells at 1 uM by KiNativ Profiling analysis relative to control; format: cell-based
T2 sequence (whole entry): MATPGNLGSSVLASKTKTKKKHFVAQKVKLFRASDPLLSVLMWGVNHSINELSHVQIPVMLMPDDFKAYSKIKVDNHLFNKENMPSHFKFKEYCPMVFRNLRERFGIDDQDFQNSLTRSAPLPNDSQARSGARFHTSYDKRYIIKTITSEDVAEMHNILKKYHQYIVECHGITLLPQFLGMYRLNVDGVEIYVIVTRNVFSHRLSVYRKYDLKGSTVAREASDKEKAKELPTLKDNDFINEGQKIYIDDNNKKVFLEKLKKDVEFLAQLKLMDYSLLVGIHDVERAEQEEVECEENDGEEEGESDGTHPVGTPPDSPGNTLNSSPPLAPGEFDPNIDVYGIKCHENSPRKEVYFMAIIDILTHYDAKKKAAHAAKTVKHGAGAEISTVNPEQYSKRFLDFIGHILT

[10] = target: RAF proto-oncogene serine/threonine-protein kinase (Homo sapiens, UniProt P04049); experiment: Inhibition of RAF1 Lys2 labeling site in human A-375 cells at 5 uM by KiNativ Profiling analysis relative to control; format: cell-based
[11] = target: 5'-AMP-activated protein kinase catalytic subunit alpha-2 (Homo sapiens) (UniProt P54646); experiment: Inhibition of AMPKa2 Lys2 labeling site in human Huh-7 cell lysate at 1 uM by KiNativ Profiling analysis relative to control; format: subcellular
Sequence of 5'-AMP-activated protein kinase catalytic subunit alpha-2 (Homo sapiens) (P54646 whole entry, looked up): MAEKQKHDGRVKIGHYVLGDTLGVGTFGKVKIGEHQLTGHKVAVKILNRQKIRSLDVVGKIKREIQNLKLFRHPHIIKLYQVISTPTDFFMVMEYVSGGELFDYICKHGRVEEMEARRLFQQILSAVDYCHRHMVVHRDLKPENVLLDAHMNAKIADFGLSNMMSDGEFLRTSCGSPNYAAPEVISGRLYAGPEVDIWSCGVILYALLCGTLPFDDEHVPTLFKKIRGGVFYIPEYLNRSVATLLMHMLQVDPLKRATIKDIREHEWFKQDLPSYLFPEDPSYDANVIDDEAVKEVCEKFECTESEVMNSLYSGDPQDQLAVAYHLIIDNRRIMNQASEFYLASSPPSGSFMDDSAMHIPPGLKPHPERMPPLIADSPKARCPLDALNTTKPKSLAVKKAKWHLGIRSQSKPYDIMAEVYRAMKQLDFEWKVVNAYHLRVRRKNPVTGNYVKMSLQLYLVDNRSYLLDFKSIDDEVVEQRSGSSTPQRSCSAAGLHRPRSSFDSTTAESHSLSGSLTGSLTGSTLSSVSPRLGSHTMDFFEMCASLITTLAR

[12] = target: Serine/threonine-protein kinase MARK2 (Homo sapiens) (UniProt Q7KZI7); experiment: Inhibition of MARK2 Lys1 labeling site harbouring HILTGKEVAVKIIDKTQLNSSSLQK in human Huh-7 cells at 1 uM by KiNativ Profiling analysis relative to control; format: cell-based
Sequence of Serine/threonine-protein kinase MARK2 (Homo sapiens) (Q7KZI7 whole entry): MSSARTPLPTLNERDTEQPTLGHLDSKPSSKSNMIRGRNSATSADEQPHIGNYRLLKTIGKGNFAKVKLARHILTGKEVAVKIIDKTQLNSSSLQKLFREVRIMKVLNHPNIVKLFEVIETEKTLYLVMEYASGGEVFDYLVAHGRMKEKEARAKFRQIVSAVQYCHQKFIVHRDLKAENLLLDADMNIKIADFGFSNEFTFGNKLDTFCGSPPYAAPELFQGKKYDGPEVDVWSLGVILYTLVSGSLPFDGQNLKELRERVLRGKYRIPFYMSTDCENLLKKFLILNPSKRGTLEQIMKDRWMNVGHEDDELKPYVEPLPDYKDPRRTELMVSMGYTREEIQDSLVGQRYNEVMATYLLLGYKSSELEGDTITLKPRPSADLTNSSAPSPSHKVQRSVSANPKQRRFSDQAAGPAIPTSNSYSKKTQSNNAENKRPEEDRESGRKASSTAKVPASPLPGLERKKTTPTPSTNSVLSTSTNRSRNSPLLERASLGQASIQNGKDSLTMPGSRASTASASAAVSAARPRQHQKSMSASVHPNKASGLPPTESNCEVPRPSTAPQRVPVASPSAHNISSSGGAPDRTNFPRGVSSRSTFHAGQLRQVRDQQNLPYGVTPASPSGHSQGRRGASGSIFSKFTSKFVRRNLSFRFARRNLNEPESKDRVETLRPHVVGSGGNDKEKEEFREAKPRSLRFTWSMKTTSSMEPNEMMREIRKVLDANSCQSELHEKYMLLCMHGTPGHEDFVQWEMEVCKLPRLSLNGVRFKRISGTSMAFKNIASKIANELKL

Which inhibition [1] does the source give for CCN1CCN(Cc2ccc(NC(=O)c3ccc(C)c(/C=C/c4cnc5[nH]ccc5c4OC)c3)cc2C(F)(F)F)CC1 here?
Its inhibition is 0.9%.

What about the inhibition [2] of the same compound?
Its inhibition is -4.9%.

What about the inhibition [3] of the same compound?
Its inhibition is 82%.

And the inhibition [4]?
The inhibition was 76%.

What about the residual activity [5] of the same compound?
The residual activity was 100%.

With CCN1CCN(Cc2ccc(NC(=O)c3ccc(C)c(Oc4ccnc5[nH]ccc45)c3)cc2C(F)(F)F)CC1 as the compound, how does the inhibition [6] read?
The inhibition was “inactive”.

What about the inhibition at 1 µM [7] of the same compound?
The inhibition at 1 µM was -15.7%.

And the inhibition [8]?
Its inhibition is -3.3%.

And the inhibition [9]?
The inhibition was -0.3%.

What about the inhibition [10] of the same compound?
Its inhibition is 83.8%.

With CNc1cc(Oc2cc(C(=O)Nc3cc(N4CCN(C)CC4)cc(C(F)(F)F)c3)ccc2C)ncn1 as the compound, how does the inhibition [11] read?
The inhibition was 0.5%.

And the inhibition [12]?
The inhibition was -0.2%.
